# Reference: ChEMBL document CHEMBL5647693, “Molecular basis underlying resistance to Mps1/TTK inhibitors” (Oncogene, 2016)
# Calls of active or inactive are those of the source. The rule behind the calls is not given here.
# Key:
# U2OS [1] = assay: cells; assay type: functional, cell-based; conditions: Homo sapiens, 120 h
# U2OS [2] = assay: Induction of mitotic arrest in human U2OS cells harboring LAP-Mps1 C604Y mutant assessed as maintain in checkpoint-dependent arrest at 100 nM incubated for 16 hrs in the presence of nocodazole; assay type: functional, cell-based
# In short: (§1)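 About 10 000 cells per 96-well plated on day 0. On day 1, nocodazole (200 ng/ml) plus Cpd-5 at various concentrations added for 16 h. Fixed in 5% formaldehyde, stained for phospho-histone H3-Ser10 and DAPI, up to nine images per well (~3000 cells). Mitotic index = pH3S10-positive/DAPI-positive cells, normalized; three independent experiments.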
# Homo sapiens [3] = species: Homo sapiens; assay: Inhibition of recombinant Mps1 I598F mutant (unknown origin) assessed as KNL1 phosphorylation level incubated for 10 min by Western blot analysis
# U2OS [4] = assay: Induction of mitotic arrest in human U2OS cells harboring LAP-Mps1 I598F mutant assessed as maintain in checkpoint-dependent arrest at 100 nM incubated for 16 hrs in the presence of nocodazole; assay type: functional, cell-based
# In short: as §1
# HCT-116 [5] = assay: Inhibition of colony formation in human HCT-116 cells harboring Mps1 C604Y-A mutant assessed as cell survival at 60 nM incubated for 14 days by crystal violet staining based colony formation assay; assay type: functional; conditions: time 14.0 day
# In short: (§2)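 About 500–600 cells per 6-well plated on day 0, Cpd-5 added day 1 at 60 nM, colonies grown to day 14. Fixed 10 min in 96% methanol, stained with 0.1% crystal violet, scanned and analysed. Parental and drug-selected clones tested side by side.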
# HeLa [6] = assay: Induction of mitotic arrest in human HeLa cells harboring Mps1-C604F mutant assessed as decrease in average mitotic time with mis seggregation at 200 nM relative to control; assay type: functional; set-up: scale not given: the % may be the effect or the level left
# HeLa [7] = assay: Induction of mitotic arrest in human HeLa cells harboring Mps1-C604F mutant assessed as decrease in average mitotic time with most mild seggregation errors at 200 nM; assay type: functional, cell-based
# U2OS [8] = assay: Induction of mitotic arrest in human U2OS cells harboring LAP-Mps1 531M mutant assessed as maintain in checkpoint-dependent arrest at 100 nM incubated for 16 hrs in the presence of nocodazole; assay type: functional, cell-based
# In short: as §1
# U2OS [9] = assay: Inhibition of colony formation in human U2OS cells harboring wild-type LAP-Mps1 assessed as cell survival incubated for 5 days by crystal violet staining based colony formation assay; assay type: functional; conditions: 120 h
# In short: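 Cells seeded at ~1500 per 96-well on day 0; inhibitor added on day 1 over a concentration range. On day 6, fixed 10 min in 96% methanol, stained with 0.1% crystal violet, scanned and quantified. Survival relative to untreated; IC50 from dose–response curves; mean of three independent experiments. Culture in DMEM with 6% FCS.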
# DLD-1 [10] = assay: cells; assay type: functional, cell-based; conditions: Homo sapiens, DLD-1, 120 h
# DLD-1 [11] = assay: Induction of mitotic arrest in human DLD-1 cells assessed as decrease in mitotic index at 30 nM incubated for 16 hrs; assay type: functional; set-up: scale not given: the % may be the effect or the level left
# In short: as §1
# DLD-1 [12] = assay: Antiproliferative activity against human DLD-1 cells harboring Mps1 S611R mutant assessed as change in Mps1 expression level by Western blot analysis; assay type: functional, cell-based
# In short: (§3)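 Lysis in Tris/HCl pH 7.5 with 150 mM NaCl, 1% Triton X-100, DTT, EDTA, phosphatase and protease inhibitors. SDS-PAGE, transfer to nitrocellulose, block in 4% BSA 0.5 h at room temperature, primary antibody (Mps1-NT) overnight at 4 °C, secondary 1:2000 for 1 h, ECL chemiluminescence detection.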
# HCT-116 [13] = assay: Inhibition of colony formation in human HCT-116 cells harboring Mps1 C604Y-B mutant assessed as cell survival incubated for 5 days crystal violet staining based colony formation assay; assay type: functional; conditions: HCT-116, 120 h
# In short: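 Cells (~1500 per well, 96-well format) seeded day 0; inhibitor added day 1 over a range of concentrations; on day 6 fixed 10 min in 96% methanol, stained with 0.1% crystal violet, washed, scanned and quantified. Grown in DMEM with 6% FCS, penicillin-streptomycin, 2 mM L-glutamine. Survival relative to untreated; IC50 from curve fit, average of three independent experiments.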
# HCT-116 [14] = assay: Inhibition of colony formation in human HCT-116 cells harboring wild-type Mps1 assessed as cell survival at 60 nM incubated for 14 days by crystal violet staining based colony formation assay; assay type: functional; conditions: time 14.0 day
# In short: as §2
# HeLa [15] = assay: Inhibition of colony formation in human HeLa cells harboring Mps1 C604Y mutant at 80 nM incubated for 14 days in the presence of oligonucleotide and Cas9/gRNA by crystal violet staining based colony formation assay; assay type: functional, cell-based; conditions: time 14.0 day
# In short: (§4)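 HeLa (1 × 10^6) transfected with mock, a 100-bp repair oligonucleotide alone, or oligonucleotide plus pX330 Cas9/Mps1-targeting gRNA. Selected with 80 nM Cpd-5 for 14 days in 10-cm plates, then stained with crystal violet.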
# HCT-116 [16] = assay: Inhibition of colony formation in human HCT-116 cells harboring Mps1 531M mutant assessed as cell survival at 60 nM incubated for 14 days by crystal violet staining based colony formation assay; assay type: functional; conditions: time 14.0 day
# In short: as §2
# HeLa [17] = assay: Induction of mitotic arrest in human HeLa cells assessed as depletion in KNL1 phosphorylation at 50 to 100 nM by immunostaining method; assay type: functional, cell-based; conditions: dose 50-100 nM
# In short: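 HeLa cells given DMSO, 50 or 100 nM Cpd-5, immunostained for phospho-KNL1 (MELT13/17) and CREST, DNA with DAPI. Kinetochore ph-KNL1/CREST fluorescence intensity ratios from 200 kinetochores per condition.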
# HeLa [18] = assay: Induction of mitotic arrest in human HeLa cells harboring Mps1 C604Y mutant assessed as initiating anaphase at 200 nM and measured after nuclear envelope breakdown; assay type: functional, cell-based
# HeLa [19] = assay: Inhibition of colony formation in human HeLa cells harboring Mps1 I598F mutant assessed as cell survival at 60 nM incubated for 14 days by crystal violet staining based colony formation assay; assay type: functional; conditions: time 14.0 day
# In short: as §2
# HCT-116 [20] = assay: Antiproliferative activity against human HCT-116 cells harboring Mps1 531M mutant assessed as change in Mps1 expression level by Western blot analysis; assay type: functional, cell-based
# In short: as §3
# HCT-116 [21] = assay: Inhibition of colony formation in human HCT-116 cells harboring Mps1 C604Y-B mutant assessed as cell survival at 60 nM incubated for 14 days by crystal violet staining based colony formation assay; assay type: functional; conditions: time 14.0 day
# In short: as §2
# HeLa [22] = assay: Inhibition of colony formation in human HeLa cells harboring wild-type Mps1 assessed as cell survival at 60 nM incubated for 14 days by crystal violet staining based colony formation assay; assay type: functional; conditions: time 14.0 day
# In short: as §2
# HCT-116 [23] = assay: Antiproliferative activity against human HCT-116 cells harboring Mps1 C604Y-A mutant assessed as change in Mps1 expression level by Western blot analysis; assay type: functional, cell-based
# In short: as §3
# HeLa [24] = assay: Induction of mitotic arrest in human HeLa cells assessed as decrease in average mitotic time with severe seggregation errors at 100 nM relative to control; set-up: scale not given: the % may be the effect or the level left
# DLD-1 [25] = assay: Inhibition of colony formation in human DLD-1 cells harboring Mps1 S611R mutant assessed as cell survival at 60 nM incubated for 14 days by crystal violet staining based colony formation assay; assay type: functional; conditions: time 14.0 day
# In short: as §2
# HCT-116 [26] = assay: Antiproliferative activity against human HCT-116 cells harboring Mps1 C604Y-B mutant assessed as change in Mps1 expression level by Western blot analysis; assay type: functional, cell-based
# In short: as §3
# U2OS [27] = assay: Induction of mitotic arrest in human U2OS cells harboring LAP-Mps1 S611R mutant assessed as maintain in checkpoint-dependent arrest at 100 nM incubated for 16 hrs in the presence of nocodazole; assay type: functional, cell-based
# In short: as §1
# HCT-116 [28] = assay: Induction of mitotic arrest in human HCT-116 cells harboring Mps1 C604Y mutant assessed as mitotic index at 200 to 400 nM incubated for 16 hrs in the presence of nocodazole; assay type: functional, cell-based; conditions: dose 200-400 nM
# In short: as §1
# HCT-116 [29] = assay: Induction of mitotic arrest in human HCT-116 cells assessed as decrease in mitotic index at 30 nM incubated for 16 hrs; assay type: functional; set-up: scale not given: the % may be the effect or the level left
# In short: as §1
# HeLa [30] = assay: cells; assay type: functional, cell-based; conditions: Homo sapiens, 120 h
# HeLa [31] = assay: Induction of mitotic arrest in human HeLa cells harboring Mps1 C604F mutant assessed as initiating anaphase at 200 nM and measured after nuclear envelope breakdown; assay type: functional, cell-based
# Homo sapiens [32] = species: Homo sapiens; assay: Inhibition of recombinant Mps1 C604Y mutant (unknown origin) assessed as KNL1 phosphorylation level incubated for 10 min by Western blot analysis
# HeLa [33] = assay: Induction of mitotic arrest in human HeLa cells expressing histone H2B-YFP assessed as chromosome misalignment at 50 to 100 nM incubated for 16 hrs by time-lapse microscopy relative to control; assay type: functional; conditions: dose 50-100 nM
# In short: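 HeLa H2B-YFP cells imaged live at 37 °C in L-15 after DMSO or 50/100 nM Cpd-5. Anaphases scored for missegregation as mild (up to 3 chromosomes) or severe (>3 chromosomes), 50 cells per condition.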
# HeLa [34] = assay: Inhibition of colony formation in human HeLa cells harboring Mps1 C604Y mutant at 80 nM incubated for 14 days in the presence of oligonucleotide by crystal violet staining based colony formation assay; assay type: functional, cell-based; conditions: time 14.0 day
# In short: as §4
# DLD-1 [35] = assay: Induction of mitotic arrest in human DLD-1 cells harboring Mps1 S611R mutant assessed as mitotic index at 200 to 400 nM incubated for 16 hrs in the presence of nocodazole; assay type: functional, cell-based; conditions: dose 200-400 nM
# In short: as §1
# Homo sapiens [36] = species: Homo sapiens; assay: Inhibition of recombinant Mps1 531M mutant (unknown origin) assessed as KNL1 phosphorylation level incubated for 10 min by Western blot analysis
# Homo sapiens [37] = species: Homo sapiens; assay: Inhibition of recombinant Mps1 S611R mutant (unknown origin) assessed as KNL1 phosphorylation level incubated for 10 min by Western blot analysis
# HCT-116 [38] = assay: cells; assay type: functional, cell-based; conditions: Homo sapiens, HCT-116, 120 h
# HeLa [39] = assay: Antiproliferative activity against human HeLa cells harboring Mps1 I598F mutant assessed as change in Mps1 expression level by Western blot analysis; assay type: functional, cell-based
# In short: as §3
# HeLa [40] = assay: Induction of mitotic arrest in human HeLa cells expressing histone H2B-YFP assessed as initiating anaphase at 50 to 100 nM incubated for 16 hrs and measured within 15 min after nuclear envelope breakdown by time-lapse microscopy relative to control; assay type: functional; conditions: dose 50-100 nM, time 975 min, 16.25 h
# In short: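 Live imaging of HeLa H2B-YFP cells in L-15 medium at 37 °C after DMSO or 50/100 nM Cpd-5, no nocodazole. Time from nuclear envelope breakdown to anaphase onset recorded for 50 cells per condition; cumulative anaphase-onset percentage and mean mitotic duration.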
# HeLa [41] = assay: Induction of mitotic arrest in human HeLa cells harboring Mps1-C604F mutant assessed as […] in average mitotic time with severe seggregation at 400 nM relative to control; assay type: functional
# HCT-116 [42] = assay: Induction of mitotic arrest in human HCT-116 cells harboring Mps1 I531M mutant assessed as mitotic index at 200 to 400 nM incubated for 16 hrs in the presence of nocodazole; assay type: functional, cell-based; conditions: dose 200-400 nM
# In short: as §1
structure (smiles),measurement,setting,value
CCc1cccc(CC)c1NC(=O)c1nn(C)c2c1CCc1cnc(Nc3ccc(N4CCN(C)CC4)cc3OC)nc1-2,IC50,U2OS [1],0.0206 µM
same,Activity,U2OS [2],Active
same,inhibition,Homo sapiens [3],Active
same,Activity,U2OS [4],Active
same,inhibition,HCT-116 [5],Active
same,Activity,HeLa [6],70%
same,Activity,HeLa [7],Active
same,Activity,U2OS [8],Active
same,IC50,U2OS [9],0.0332 µM
same,IC50,DLD-1 [10],0.0246 µM
same,Activity,DLD-1 [11],70%
same,Activity,DLD-1 [12],inactive
same,IC50,HCT-116 [13],0.31 µM
same,inhibition,HCT-116 [14],inactive
same,Activity,HeLa [15],Active
same,inhibition,HCT-116 [16],Active
same,Activity,HeLa [17],Active
same,Activity,HeLa [18],inactive
same,inhibition,HeLa [19],Active
same,Activity,HCT-116 [20],inactive
same,inhibition,HCT-116 [21],Active
same,inhibition,HeLa [22],inactive
same,Activity,HCT-116 [23],inactive
same,Activity,HeLa [24],100%
same,inhibition,DLD-1 [25],Active
same,Activity,HCT-116 [26],inactive
same,Activity,U2OS [27],Active
same,Activity,HCT-116 [28],Active
same,Activity,HCT-116 [29],60%
same,IC50,HeLa [30],0.252 µM
same,Activity,HeLa [31],inactive
same,inhibition,Homo sapiens [32],Active
same,Activity,HeLa [33],100%
same,Activity,HeLa [34],Active
same,Activity,DLD-1 [35],Active
same,inhibition,Homo sapiens [36],Active
same,inhibition,Homo sapiens [37],Active
same,IC50,HCT-116 [38],0.0201 µM
same,Activity,HeLa [39],inactive
same,Activity,HeLa [40],100%
same,Activity,HeLa [41],100%
same,Activity,HCT-116 [42],Active
